Measurements published in ChEMBL document CHEMBL4196235, “SAR of 4-Alkoxybenzoic Acid Inhibitors of the Trypanosome Alternative Oxidase” (ACS Med Chem Lett, 2018).
Values after ≈ are worked out from the molar mass of the structure shown. Active and inactive are the calls of the source. No cut-off for these calls is given here.

How the values were obtained:
[1] = Cytotoxicity against HEK293T cells after 30 hrs by resazurin dye based fluorescence assay; type: cell-based, HEK-293T; conditions: human
Method in brief: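 Cytotoxicity was measured on human embryonic kidney (HEK) cells and reported as CC50. Values are the mean of 3 experiments ± SEM.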

[2] = test system: Trypanosoma brucei brucei; assay: Antiparasitic activity against bloodstream trypomastigote stage of wild type Trypanosoma brucei brucei Lister 427 after 48 hrs by resazurin dye based fluorescence assay; type: functional, organism-based
Method in brief: (§1)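 Bloodstream trypomastigotes of T. b. brucei s427 (wild type) were tested, both with and without glycerol. EC50 values are the mean of 3 experiments ± SEM.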

[3] = test system: Trypanosoma brucei brucei; assay: Resistance factor, ratio of EC50 for diminazene, pentamidine and melaminophenyl arsenical-resistant bloodstream trypomastigote stage of Trypanosoma brucei brucei B48 harboring TbAT1 deletions to EC50 for bloodstream trypomastigote stage of wild-type Trypanosoma brucei brucei Lister 427; type: functional
[4] = molecular target: T1, Alternative oxidase, mitochondrial (Trypanosoma brucei brucei, UniProt Q26710); assay: Inhibition of recombinant Trypanosoma brucei brucei alternative oxidase using ubiquinol-1 as substrate incubated for 2 mins followed by substrate addition by spectrophotometric method
Method in brief: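 The assay measured inhibition of the ubiquinol oxidase activity of purified recombinant ∆MTS-TAO from T. b. brucei.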

[5] = Selectivity index, ratio of CC50 for HEK293T cells to EC50 for bloodstream trypomastigote stage of wild type Trypanosoma brucei brucei Lister 427; type: toxicity; conditions: human; read-out: Ratio CC50/EC50
Method in brief: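 The selectivity index was calculated as CC50 in HEK cells divided by EC50 against wild-type T. b. brucei s427 bloodstream trypomastigotes.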

[6] = Dissociation constant, pKa of the compound; type: physicochemical
[7] = test system: Trypanosoma brucei brucei; assay: Antiparasitic activity against bloodstream trypomastigote stage of wild type Trypanosoma brucei brucei Lister 427 at 100 uM after 48 hrs by resazurin dye based fluorescence assay; type: functional, organism-based
[8] = test system: Trypanosoma brucei brucei; assay: Resistant factor, ratio of EC50 for pentamidine-resistant bloodstream trypomastigote stage of Trypanosoma brucei brucei harboring AQP1 to 3 deletions to EC50 for bloodstream trypomastigote stage of wild-type Trypanosoma brucei brucei Lister 427 in presence of glycerol; type: functional
[9] = test system: Trypanosoma brucei brucei; assay: Resistant factor, ratio of EC50 for bloodstream trypomastigote stage of wild-type Trypanosoma brucei brucei Lister 427 assessed as inhibition of respiration in presence of glycerol to EC50 for bloodstream trypomastigote stage of wild-type Trypanosoma brucei brucei Lister 427 assessed as inhibition of respiration in absence of glycerol; type: functional
[10] = molecular target: T1, Alternative oxidase, mitochondrial; assay: Binding affinity to recombinant Trypanosoma brucei brucei 427 alternative oxidase expressed in Escherichia coli BL21 cells using ubiquinol-1 as substrate by spectrophotometric method
[11] = test system: Trypanosoma brucei brucei; assay: Antiparasitic activity against bloodstream trypomastigote stage of wild type Trypanosoma brucei brucei Lister 427 after 48 hrs in presence of glycerol by resazurin dye based fluorescence assay; type: functional; conditions: Lister 427, 48 h; method in brief: as §1
[12] = Selectivity index, ratio of CC50 for HEK293T cells to EC50 for pentamidine-resistant bloodstream trypomastigote stage of Trypanosoma brucei brucei harboring AQP1 to 3 deletions; type: toxicity; conditions: human; read-out: Ratio CC50/EC50

T1 sequence (Q26710 whole entry): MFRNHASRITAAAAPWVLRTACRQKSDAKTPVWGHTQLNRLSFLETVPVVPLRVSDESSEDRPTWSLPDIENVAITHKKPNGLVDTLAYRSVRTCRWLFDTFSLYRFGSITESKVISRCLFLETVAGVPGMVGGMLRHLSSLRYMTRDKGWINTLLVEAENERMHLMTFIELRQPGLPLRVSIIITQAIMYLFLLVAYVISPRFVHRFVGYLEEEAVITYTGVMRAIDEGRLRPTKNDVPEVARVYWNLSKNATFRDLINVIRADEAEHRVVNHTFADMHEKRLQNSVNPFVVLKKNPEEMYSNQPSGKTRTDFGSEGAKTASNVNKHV

SMILES | CC50 at 30 h [1] [µM] | EC50 ([2]; Lister 427, 48 h) [µM] | Ratio EC50 [3] | IC50 [4] [µM] | selectivity ratio [5] | also measured
Cc1cc(OCCCCCCCCCCCCC[n+]2cccc3ccccc32)ccc1C(=O)O.[Br-] | 24.4 | 10.6 | <1 | > 5 | 2.3 | 
O=C(NO)c1ccccc1O [SALICYLHYDROXAMIC ACID] |  | 62.9 |  |  |  | 
C/C(=C\CO)CC/C=C(\C)COc1ccc(C(=O)O)c(O)c1 |  |  | <1 | 2.1 |  | pKa [6]: < 5; Activity [7]: inactive
COC(=O)c1c(C)cc(OCCCCCCCCCCCCC[P+](c2ccccc2)(c2ccccc2)c2ccccc2)cc1O.[Br-] |  |  | <1 |  |  | Ratio EC50 [8]: >2
CCOC(=O)c1c(C)cc(OCCCCCCCCCCCCCBr)cc1O | 29.6 | 8.9 | <1 | > 5 | 3.3 | Ratio EC50 [9]: <1
CCOC(=O)c1ccc(OC/C(C)=C/CC/C(C)=C/CO)cc1O |  |  | <1 | > 5 |  | 
COc1cc(OCCCCCCCCCCCCCBr)cc(O)c1C=O |  |  | <1 | 2.3 |  | Activity [7]: inactive
COC(=O)c1ccc(OC/C(C)=C/CC/C(C)=C/CO)cc1F | > 100 |  | <1 | > 5 |  | Activity [7]: inactive
Cc1cc(OCCCCCCCCCCCCC[P+](c2ccccc2)(c2ccccc2)c2ccccc2)ccc1C(=O)O.[Br-] | 4.24 | 0.19 | <1 | > 5 | 22 | Ratio EC50 [9]: <1
COC(=O)c1cc(OCCCCCCCCCCCCC[P+](c2ccccc2)(c2ccccc2)c2ccccc2)ccc1O.[Br-] | 0.64 | 0.028 | <1 | 0.012 |  | 
COC(=O)c1ccc(OCCCCCCCCCCCCC[n+]2cccc3ccccc32)cc1F.[Br-] | 3.36 | 2.4 | <1 | > 5 | 1.4 | Ratio EC50 [9]: <1
COC(=O)c1ccc(OCCCCCCCCCCCCC[P+](c2ccccc2)(c2ccccc2)c2ccccc2)cc1C.[Br-] | 0.35 | 0.018 | <1 | > 5 | 19 | Ratio EC50 [8]: >2
N=C(N)c1ccc(OCCCCCOc2ccc(C(=N)N)cc2)cc1 [PENTAMIDINE] |  | 0.0042 |  |  |  | 
COC(=O)c1ccc(OC/C(C)=C/CC/C(C)=C/CO)cc1C | > 100 |  | <1 | 1.69 |  | Activity [7]: inactive
COC(=O)c1ccc(OCCCCCCCCCCCCCBr)cc1C |  |  | <1 |  |  | Activity [2]: inactive
COC(=O)c1ccc(OC/C(C)=C/CC/C(C)=C/COC(C)=O)cc1O | 31.8 | 19.3 | <1 | > 5 | 1.7 | 
O=Cc1ccc(OCCCCCCCCCCCCCBr)cc1O |  | 17.6 |  | 0.073 |  | 
O=Cc1ccc(OCCCCCCCCCCCCC[n+]2cccc3ccccc32)cc1O | > 200 | 1.75 |  | 1.23 | > 114 | 
COC(=O)c1ccc(OC/C(C)=C/CC/C(C)=C/COC(C)=O)cc1C | 45.1 | 17 | <1 | > 5 | 2.7 | 
O=C(O)c1ccc(OCCCCCCCCCC[P+](c2ccccc2)(c2ccccc2)c2ccccc2)cc1O.[Br-] | 8.2 | 0.73 | <1 | > 5 | 11 | Ratio EC50 [9]: <1
COC(=O)c1ccc(OC/C(C)=C/CC/C(C)=C/CO)cc1O |  |  | <1 |  |  | 

SMILES | CC50 at 30 h [1] [µM] | EC50 ([2]; Lister 427, 48 h) [µM] | Ratio EC50 [3] | IC50 [4] [µM] | selectivity ratio [5] | also measured
COC(=O)c1ccc(OCCCCCCCCCCCCCBr)cc1F |  |  | <1 |  |  | Activity [2]: inactive
O=C(O)c1ccc(OCCCCCCCCCCCCC[P+](c2ccccc2)(c2ccccc2)c2ccccc2)cc1O.[Br-] | 19.6 | 0.086 | <1 | > 5 | 227 | Ratio EC50 [8]: >2
CC(C)=CCOc1ccc(C(=O)O)c(O)c1 |  |  |  |  |  | Ki [10]: 5 µM
COC(=O)c1ccc(OCCCCCCCCCCCCC[P+](c2ccccc2)(c2ccccc2)c2ccccc2)cc1F.[Br-] | 0.22 | 0.05 | <1 | 0.74 | 4.5 | Ratio EC50 [8]: >2
CCOC(=O)c1c(C)cc(OC/C(C)=C/CC/C(C)=C/CC/C(C)=C/COC(C)=O)cc1O | 20.8 | 6.6 | <1 | > 5 | 3.1 | 
CC(=O)OC/C=C(\C)CC/C=C(\C)COC(=O)c1ccc(O)cc1O | > 20 |  | <1 | 0.0091 |  | Ratio EC50 [9]: <1
C/C(=C\Cc1c(O)c(Cl)c(C)c(C=O)c1O)CC/C=C(\C)[C@@H]1CC(=O)C(C)(C)O1 [ASCOFURANONE] |  |  |  |  |  | MIC ([2]; Lister 427, 48 h): 250 µM (≈ 105 µg/mL); MIC [11]: 0.03 µM
COC(=O)c1ccc(OCCCCCCCCCC[P+](c2ccccc2)(c2ccccc2)c2ccccc2)cc1O.[Br-] | 0.44 | 0.002 | <1 | > 5 | 184 | 
C/C(=C\CO)CC/C=C(\C)COc1ccc(C(=O)O)c(C)c1 |  |  | <1 | 0.92 |  | pKa [6]: < 5; Activity [7]: inactive
C/C(=C\CO)CC/C=C(\C)COc1ccc(C(=O)O)cc1 |  |  | <1 | 2.4 |  | pKa [6]: < 5; Activity [7]: inactive
C/C(=C\CO)CC/C=C(\C)COc1ccc(C(=O)O)c(F)c1 |  |  | <1 | 1.1 |  | pKa [6]: < 5; Activity [7]: inactive
CC(=O)OC/C=C(\C)CC/C=C(\C)COC(=O)c1ccc(OC/C(C)=C/CC/C(C)=C/COC(C)=O)cc1O |  |  | <1 | > 5 |  | 
COC(=O)c1ccc(OCCCCCCCCCCCCC[n+]2cccc3ccccc32)cc1C.[Br-] | 0.3 | 0.16 | <1 | > 5 | 1.9 | 
COC(=O)c1ccc(OCCCCCCCCCCCCC[P+](c2ccccc2)(c2ccccc2)c2ccccc2)cc1O.[Br-] |  | 0.018 | <1 | 0.015 |  | 
O=C(O)c1ccc(OCCCCCCCCCCCCC[P+](c2ccccc2)(c2ccccc2)c2ccccc2)cc1F.[Br-] | 8.35 | 0.037 | <1 | > 5 | 225 | Ratio EC50 [8]: >2
CCOC(=O)c1c(C)cc(OCCCCCCCCCCCCC[n+]2cccc3ccccc32)cc1O.[Br-] | 0.61 | 0.29 | <1 | > 5 | 2.1 | 
COC(=O)c1ccc(OCCCCCCCCCCCCCBr)cc1O | 28.6 | 8.1 | <1 | > 5 | 3.5 | Ratio EC50 [9]: <1
Cc1cc(OCCCCCCCCCCCCC[P+](c2ccccc2)(c2ccccc2)c2ccccc2)cc(O)c1C(=O)O.[Br-] | 0.83 | 0.013 | <1 | 0.0042 | 64 | selectivity ratio [12]: 230; Ratio EC50 [9]: <1
COC(=O)c1ccc(OC/C(C)=C/CC/C(C)=C/COC(C)=O)cc1F |  |  | <1 |  |  | 
C/C(=C\CO)CC/C=C(\C)CC/C=C(\C)COc1cc(C)c(C(=O)O)c(O)c1 |  |  | <1 | 0.0031 |  | pKa [6]: < 5; Activity [7]: inactive
